In experiment [1] the target is T1, Delta-type opioid receptor (Rattus norvegicus, UniProt P33533). Put plainly: Displacement of [3H]diprenorphine from rat delta opioid receptor expressed in rat C6 cells after 1 hr by liquid scintillation counting. Type of experiment: cell-based. The essentials:
(§1)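 Membranes from C6 glioma cells stably expressing rat MOR or DOR, or CHO cells expressing human KOR (10-20 μg protein), incubated with 0.2 nM [3H]diprenorphine and increasing peptide concentrations in 50 mM Tris-HCl pH 7.4 for 1 h at 25 °C. Filtered and counted by scintillation. Nonspecific binding defined with 10 μM naloxone.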

In experiment [2] the target is T2, Kappa-type opioid receptor (Homo sapiens, UniProt P41145). Put plainly: Agonist activity at human kappa opioid receptor expressed in CHO cells assessed as stimulation of [35S]GTPgammaS binding at 10 uM after 1 hr by liquid scintillation counting relative to U69593. Type of experiment: functional, cell-based. An outline of the steps: (§2)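 Membranes (20-30 μg protein) from C6-MOR, C6-DOR or CHO-KOR cells incubated 1 h at 25 °C in 50 mM Tris-HCl pH 7.4, 100 mM NaCl, 5 mM MgCl2 with 0.1 nM [35S]GTPγS, 100 μM GDP and peptide at 0.001-10000 nM or 10 μM. Filtered and counted.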

Experiment [3] deals with T3, Mu-type opioid receptor (Rattus norvegicus, UniProt P33535). Put plainly: Displacement of [3H]diprenorphine from rat mu opioid receptor expressed in rat C6 cells after 1 hr by liquid scintillation counting. Type of experiment: cell-based. The essentials:
as §1

The target of experiment [4] is Delta-type opioid receptor (Rattus norvegicus) (UniProt P33533). Description: Agonist activity at rat delta opioid receptor expressed in rat C6 cells assessed as stimulation of [35S]GTPgammaS binding at 10 uM after 1 hr by liquid scintillation counting relative to SNC80. Type of experiment: functional, cell-based. An outline of the steps:
as §2

For experiment [5], the target named is Mu-type opioid receptor (Rattus norvegicus) (UniProt P33535). Description: Agonist activity at rat mu opioid receptor expressed in rat C6 cells assessed as stimulation of [35S]GTPgammaS binding at 10 uM after 1 hr by liquid scintillation counting relative to DAMGO. Type of experiment: functional, cell-based. The essentials:
as §2

Experiment [6] concerns the target T2, Kappa-type opioid receptor. Put plainly: Displacement of [3H]diprenorphine from human kappa opioid receptor expressed in CHO cells after 1 hr by liquid scintillation counting. Type of experiment: cell-based. The essentials:
as §1

Experiment [7] has as its target Delta-type opioid receptor (Rattus norvegicus) (UniProt P33533). Conditions: C6, 1 uM.
Experiment [8] has as its target T2, Kappa-type opioid receptor. Put plainly: Ratio of compound Ki to 5R,8S,11S,14S)-14-((S)-2-amino-3-(4-hydroxyphenyl)propanamido)-8,11-dibenzyl-7,10,13-trioxo-1,3-dithia-6,9,12-triazacyclopentadecane-5-carboxamide Ki for human kappa opioid receptor expressed in CHO cells. The format is cell-based.
The target in experiment [9] is Delta-type opioid receptor (Rattus norvegicus) (UniProt P33533). Description: Ratio of compound Ki to 5R,8S,11S,14S)-14-((S)-2-amino-3-(4-hydroxyphenyl)propanamido)-8,11-dibenzyl-7,10,13-trioxo-1,3-dithia-6,9,12-triazacyclopentadecane-5-carboxamide Ki for rat delta opioid receptor expressed in rat C6 cells. The format is cell-based.
Experiment [10] concerns the target T3, Mu-type opioid receptor. Description: Agonist activity at rat mu opioid receptor expressed in rat C6 cells assessed as stimulation of [35S]GTPgammaS binding after 1 hr by liquid scintillation counting. Type of experiment: functional, cell-based. The essentials:
as §2

Experiment [11] has as its target Delta-type opioid receptor (Rattus norvegicus) (UniProt P33533). The following applies: C6, 1 uM. This is another data set of the same source.
Experiment [12] has as its target T2, Kappa-type opioid receptor. Description: Agonist activity at human kappa opioid receptor expressed in CHO cells assessed as stimulation of [35S]GTPgammaS binding after 1 hr by liquid scintillation counting. The format is functional, cell-based. The essentials:
as §2

In experiment [13] the target is T1, Delta-type opioid receptor. Description: Binding affinity to rat delta opioid receptor expressed in rat C6 cells. The format is cell-based. An outline of the steps:
as §1

The target in experiment [14] is T1, Delta-type opioid receptor. Put plainly: Agonist activity at rat delta opioid receptor expressed in rat C6 cells assessed as inhibition of forskolin-stimulated cAMP production after 30 mins by radioimmunoassay.

Numbered stars: 1 amine (or outer) side, 2 acyl side, 3 side chain; on linkers, the order of the positions; unused ones are H or OH. Bridge positions count the residues as written; N and C are the ends. Square brackets hold non-standard residues; d marks the D form. Peptide text beside a SMILES is read from it. 1Nal = N[C@@H](Cc1cccc2ccccc12)C(=O)O; 2Nal = N[C@@H](Cc1ccc2ccccc2c1)C(=O)O; CH2 = C([*:1])[*:2]

T2 sequence (P41145 whole entry): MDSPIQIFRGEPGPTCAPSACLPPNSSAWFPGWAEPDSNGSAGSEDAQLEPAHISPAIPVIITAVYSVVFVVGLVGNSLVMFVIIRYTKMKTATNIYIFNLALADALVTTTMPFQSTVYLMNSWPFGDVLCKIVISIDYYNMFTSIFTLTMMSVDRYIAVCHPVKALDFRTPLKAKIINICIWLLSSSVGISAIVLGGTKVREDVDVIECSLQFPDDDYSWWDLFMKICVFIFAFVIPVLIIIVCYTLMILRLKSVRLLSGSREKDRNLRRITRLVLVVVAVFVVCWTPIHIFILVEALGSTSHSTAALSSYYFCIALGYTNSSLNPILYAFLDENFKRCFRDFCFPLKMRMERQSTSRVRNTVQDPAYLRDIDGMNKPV
Mu-type opioid receptor (Rattus norvegicus), sequence (P33535 whole entry): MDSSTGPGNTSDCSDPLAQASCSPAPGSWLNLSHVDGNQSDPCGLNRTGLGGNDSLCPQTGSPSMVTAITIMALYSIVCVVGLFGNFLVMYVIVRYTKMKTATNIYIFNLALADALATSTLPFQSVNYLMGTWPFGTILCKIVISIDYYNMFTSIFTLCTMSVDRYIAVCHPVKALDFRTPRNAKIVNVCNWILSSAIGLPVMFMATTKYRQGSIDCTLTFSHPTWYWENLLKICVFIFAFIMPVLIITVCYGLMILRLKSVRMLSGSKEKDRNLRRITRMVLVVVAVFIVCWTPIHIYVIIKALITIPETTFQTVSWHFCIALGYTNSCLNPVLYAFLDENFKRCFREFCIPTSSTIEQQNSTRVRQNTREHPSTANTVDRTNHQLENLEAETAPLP
T3 sequence (P33535 whole entry): as above
Delta-type opioid receptor (Rattus norvegicus), sequence (P33533 whole entry): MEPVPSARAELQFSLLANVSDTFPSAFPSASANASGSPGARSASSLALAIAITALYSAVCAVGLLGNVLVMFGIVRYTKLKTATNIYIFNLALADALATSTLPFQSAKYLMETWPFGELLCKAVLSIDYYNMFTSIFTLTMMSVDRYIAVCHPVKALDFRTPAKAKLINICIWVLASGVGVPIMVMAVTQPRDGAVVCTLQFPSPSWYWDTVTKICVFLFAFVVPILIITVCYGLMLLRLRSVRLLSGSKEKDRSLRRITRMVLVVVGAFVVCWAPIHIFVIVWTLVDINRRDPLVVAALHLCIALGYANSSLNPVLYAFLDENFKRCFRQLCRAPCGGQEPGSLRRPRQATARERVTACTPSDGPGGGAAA
T1 sequence (P33533 whole entry): as above

For `NC(=O)[C@@H]1CSCSC[C@@H](NC(=O)[C@@H](N)Cc2ccc(O)cc2)C(=O)N[C@@H](Cc2ccccc2)C(=O)N[C@@H](Cc2cccc3ccccc23)C(=O)N1` (H-Y[dC]F[1Nal]C-NH2; linker 2-5 via CH2), the Ki was found to be 5.2 nM in experiment [1], 0.61 nM at Mu-type opioid receptor [3] and 6 nM in [6]. Moreover, the Efficacy in experiment [2] was determined as 87%; in experiment [4], 22%; in experiment [5], 100%.

As for `C=CCN1C[C@H](C)N([C@H](c2ccc(C(=O)N(CC)CC)cc2)c2cccc(OC)c2)C[C@H]1C`, the inhibition in [7] turned out to be 67%.

As for `NC(=O)[C@@H]1CSSC[C@@H](NC(=O)[C@@H](N)Cc2ccc(O)cc2)C(=O)N[C@@H](Cc2ccc3ccccc3c2)C(=O)N[C@@H](Cc2ccccc2)C(=O)N1` (H-Y[dC][2Nal]FC-NH2; disulfide 2-5), the Ki in experiment [1] is 55 nM; at Mu-type opioid receptor [3] it was 0.72 nM; in experiment [6], 145 nM. In addition, the Efficacy is 7.5% in experiment [2], 0.7% in [4] and 34% in experiment [5]. Moreover, the Ratio Ki in [8] and in [9] was over 10 in each case.

Turning to `NC(=O)[C@@H]1CSSC[C@@H](NC(=O)[C@@H](N)Cc2ccc(O)cc2)C(=O)N[C@@H](Cc2ccccc2)C(=O)N[C@@H](Cc2ccc3ccccc3c2)C(=O)N1` (H-Y[dC]F[2Nal]C-NH2; disulfide 2-5), the Ki was found to be 11 nM in experiment [1], 1.2 nM on Mu-type opioid receptor [3] and 5.9 nM in experiment [6]. Besides, the Efficacy came out at 49% in [2], 2% in experiment [4] and 90% in experiment [5].

`NC(=O)[C@@H]1CSCSC[C@@H](NC(=O)[C@@H](N)Cc2ccc(O)cc2)C(=O)N[C@@H](Cc2ccccc2)C(=O)N[C@@H](Cc2ccc3ccccc3c2)C(=O)N1` (H-Y[dC]F[2Nal]C-NH2; linker 2-5 via CH2): the EC50 is 1.2 nM on Mu-type opioid receptor [10], 12 nM in experiment [12] and 36 nM in experiment [14]. Besides, the inhibition in [11] was 55%; in [7] it was 37%. Besides, the Ki was found to be 0.48 nM in experiment [1], 2.1 nM in experiment [13], 0.47 nM at Mu-type opioid receptor [3] and 1.3 nM in [6]. Moreover, the Efficacy in experiment [2] is 89%; in experiment [4], 7%; in experiment [5], 99%.

Take `NC(=O)[C@@H]1CSCSC[C@@H](NC(=O)[C@@H](N)Cc2ccc(O)cc2)C(=O)N[C@@H](Cc2ccc3ccccc3c2)C(=O)N[C@@H](Cc2ccccc2)C(=O)N1` (H-Y[dC][2Nal]FC-NH2; linker 2-5 via CH2): the Ki stood at 15 nM in [1], 0.47 nM at Mu-type opioid receptor [3] and 69 nM in experiment [6]. Moreover, the Efficacy in [2] was found to be 35%; in experiment [4] it was 23%; in [5], 34%. Further, the Ratio Ki in experiment [8] and in [9] was over 10 in each case.

`NC(=O)[C@@H]1CSSC[C@@H](NC(=O)[C@@H](N)Cc2ccc(O)cc2)C(=O)N[C@@H](Cc2cccc3ccccc23)C(=O)N[C@@H](Cc2ccccc2)C(=O)N1` (H-Y[dC][1Nal]FC-NH2; disulfide 2-5): the inhibition constant Ki in experiment [1] amounted to 34 nM; at Mu-type opioid receptor [3], 0.08 nM; in experiment [6], 21 nM. Further, the Efficacy in experiment [2] is 59%; in experiment [4], 0%; in [5], 33%. Further, the Ratio Ki in experiment [9] was over 10.

`NC(=O)[C@@H]1CSCSC[C@@H](NC(=O)[C@@H](N)Cc2ccc(O)cc2)C(=O)N[C@@H](Cc2cccc3ccccc23)C(=O)N[C@@H](Cc2ccccc2)C(=O)N1` (H-Y[dC][1Nal]FC-NH2; linker 2-5 via CH2): the Ki was determined as 34 nM in experiment [1], 0.33 nM at Mu-type opioid receptor [3] and 5.8 nM in experiment [6]. Besides, the Efficacy amounted to 77% in experiment [2], 23% in [4] and 91% in experiment [5]. Further, the Ratio Ki in [9] was over 10.

Consider `NC(=O)[C@@H]1CSSC[C@@H](NC(=O)[C@@H](N)Cc2ccc(O)cc2)C(=O)N[C@@H](Cc2ccccc2)C(=O)N[C@@H](Cc2cccc3ccccc23)C(=O)N1` (H-Y[dC]F[1Nal]C-NH2; disulfide 2-5), for which the Ki in [1] is 7.1 nM; on Mu-type opioid receptor [3], 2.5 nM; in experiment [6], 11 nM. Moreover, the Efficacy in experiment [2] came to 100%; in experiment [4], 15%; in [5], 88%.
